# In the library only some 2.6% were active in any assay of this set; here they are far more common.
# esBAF inh – inhibitors of esBAF chromatin remodeling in mouse ES cells | Bmi1-luciferase knock-in reporter, 24 h; 100% = twice the neutral-well signal | reporter increase, % at 12.5 µM | actives 2% (n = 350,000) | AID 602393; in the data active = activation above about 40%; inconclusive = no clear call, values can overlap the other calls;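 also: 0% = median of the plate's neutral control wells and 100% = double that signal; a rise in the Bmi1 reporter signal indicates esBAF inhibition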
# Wnt bcat act – Wnt/beta-catenin pathway activation; Wnt/beta-catenin reporter cell assay, activator, plate reader; activation, % at 9.35 µM; actives 1.2% (n = 300,000); in the data active = activation above about 30%, passing the limit was not always enough; inconclusive = no clear call, values can overlap the other calls;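 also: 0% = neutral control wells and 100% = positive control wells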
# XiGFP reactiv – X-chromosome reactivation activator; actives 0.055% (n = 360,000); XiGFP mouse fibroblasts, % GFP-positive cells imaging, 3 d; cells co-treated with 5-aza-dC sensitizer; scaled so ellipticine positive control = 100%; activation, % at 7.58 µM;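 active = mean normalized replicate activation at least 10% and every replicate at or above 10%; inconclusive = only one of the two criteria met; inactive = mean below 10% and not all replicates reach 10%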;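 also: 0% = median of on-plate neutral control wells and 100% = ellipticine 6 µM median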
#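 System: 68-5-11 XiGFP fibroblast line; Timing: 3 days compound exposure; Compound dosing: one concentration, pinned; Benchmarks: positive control ellipticine, 6 µM final; Buffer or medium: DMEM containing 5-aza-dC.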
# Vif inh – HIV Vif inhibition | HEK293T cells, Vif self-association by quenched fluorescence, imaging, 24 h | inhibition, % at 7.49 µM | actives 0.35% (n = 340,000) | AID 602346; in the data active = inhibition above about 50%, passing the limit was not always enough; inconclusive = no clear call, values can overlap the other calls; inactive = below about 31%
# MITF TRPM1 HTS – MITF TRPM1 promoter activation in melanoma cells; SK-MEL-5 TRPM1-promoter luciferase, 24 h; % of positive control, neutral wells = 0; activation, % at 12.5 µM; actives 0.75% (n = 300,000);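 active = mean activation of at least 80% with every replicate also reaching 80%; inconclusive = mean reaches 80% but some replicate falls short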;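 also: 0% = neutral control wells and 100% = parthenolide positive control wells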
# Active calls of the source: *; ? = inconclusive; / = not tested or not shown.
SMILES,esBAF inh,Wnt bcat act,XiGFP reactiv,Vif inh,MITF TRPM1 HTS
O=[N+]([O-])c1ccc(NC(=S)N2CCCC2)cc1,9,-1,0,0,/
O=C(O)C[C@H]1C[C@H]2c3cc(NS(=O)(=O)c4ccc(F)cc4)ccc3O[C@H]2[C@H](CO)O1,/,/,0,/,/
Oc1ccccc1C=NNC(=S)NC1CC2C=CC1C2 (centres undefined),70*,-3,0,-5,/
COc1ccc(OC)c(S(=O)(=O)N2CCCC(C(=O)NCc3cccnc3)C2)c1 (centres undefined),1,-2,0,60*,-2
O=C(C[C@H]1CC[C@@H]2[C@H](COC[C@H](O)CN2Cc2cc(F)cc(F)c2)O1)NC1CCCC1,2,/,0,/,/
O=C(O)c1ccc(Nc2nc(-c3cccnc3)cs2)cc1,?,26,0,-8,17
C[C@H]1CN([C@@H](C)CO)C(=O)c2cccc(NS(=O)(=O)c3ccccc3)c2O[C@@H]1CN(C)C(=O)Nc1ccc2c(c1)OCO2,57*,/,-1,/,/
O=C(COc1ccccc1)c1ccccc1,46*,24,0,-3,33
c1ccc(-c2ccc3cnccc3n2)cc1,52*,8,0,/,/
O=C(Cn1cnc2c(nnn2-c2cccc(Cl)c2)c1=O)N1CCOCC1,-1,56*,0,-9,0
O=C(CNC(=O)c1ccc([N+](=O)[O-])cc1)N/N=C\c1ccc(OC(=O)c2ccccc2)cc1,-5,-3,/,50*,-18
CCC(=O)Nc1cc2c(cc1Cl)-c1ccccc1C2,39,17,0,-2,16
CCN(CC)c1ccc(/C=N/N=C(N)N)c(O)c1,/,-1,7,65*,-26
COCn1c(-c2cccc(Br)c2)nc2ccccc21,37,/,/,?,23
COc1ccc(NC(=O)/C=C/c2ccco2)cn1,44*,?,0,14,118*
O=C(N/N=C/c1ccc2ncccc2c1)c1ccco1,/,8,0,-2,5
Cc1noc(C)c1S(=O)(=O)N(C)C[C@@H]1OCCCC[C@@H](C)Oc2ccc(NC(=O)CCCN(C)C)cc2C(=O)N([C@H](C)CO)C[C@H]1C,4,/,0,/,/
O=C(COc1ccccc1)Nc1ccc(Cl)cn1,21,7,0,7,41
O=C(c1ccc(Cl)c(Cl)c1)c1cnc(Nc2ccccc2)s1,-4,0,/,9,13
CN1[C@@H]2Cn3c(ccc(C4=CCCC4)c3=O)[C@H]1[C@@H](C(=O)N1CCCCC1)[C@@H]2CO,-4,/,0,/,/
Clc1nnc(N/N=C/c2ccccc2)c2ccccc12,39,/,/,-2,15
O=C(c1ccccc1-c1nc(-c2ccccc2)no1)N1CCCC1,57*,11,/,7,2
O=C(COC(=O)C12CC3CC(CC(O)(C3)C1)C2)Nc1ccc(Br)cc1F,17,?,0,14,129*
O=C(Nc1cnn(Cc2ccc(F)cc2)c1)c1cc(-c2cccs2)on1,/,5,/,57*,-4
C[C@@H]1CN([C@@H](C)CO)C(=O)c2cccc(NC(=O)Nc3ccc(C(F)(F)F)cc3)c2O[C@@H]1CN(C)S(=O)(=O)c1ccc(Cl)cc1,15,/,0,/,/
SMILES,esBAF inh,Wnt bcat act,XiGFP reactiv,Vif inh,MITF TRPM1 HTS
Cc1ccc(O)c(CNc2ccccn2)c1,64*,/,/,11,/
Cc1cc(C(=O)CSc2ccccc2)cc(C)c1O,68*,12,0,-5,39
O=C(CCCCn1ccc(=O)[nH]c1=O)Nc1ccc(C(=O)O)c(O)c1,-4,-4,0,8,11
C[C@H](CO)N1C[C@H](C)[C@H](CN(C)C)Oc2ncc(-c3cccc(C(F)(F)F)c3)cc2C1=O,5,/,0,/,/
COCC(=O)Nc1ccc2c(c1)[C@@H]1C[C@H](CC(=O)NCc3cccnc3)O[C@H](CO)[C@@H]1O2,6,/,0,/,/
CC(C)Nc1ncnc2c1cnn2-c1ccccc1,12,53*,0,-6,/
O=C(OCc1ccc(Cl)c(Cl)c1)c1ccc[nH]1,50*,12,0,3,56
C[C@@H]1CCCCO[C@@H](CN(C)S(=O)(=O)c2ccc(Cl)cc2)[C@@H](C)CN([C@@H](C)CO)C(=O)c2cc(NS(=O)(=O)c3cn(C)cn3)ccc2O1,2,/,-1,/,/
Cc1cccc(NC(=O)Nc2ccc(C)c(C)c2)n1,48*,35*,/,-7,32
C[C@@H]1CN([C@@H](C)CO)C(=O)c2cc(NC(=O)Nc3ccc(F)cc3)ccc2O[C@@H]1CN(C)Cc1ccc(-c2ccccc2)cc1,-2,/,0,/,/
S=C(Nc1ccccc1)Nc1nccs1,60*,10,0,-4,56
O=C(NCc1ccc(Cl)cc1)c1cnn2ccccc12,60*,9,1,-12,96*
O=C(c1ccc(Cl)c([N+](=O)[O-])c1)N(Cc1ccc(Cl)cc1)C1CCS(=O)(=O)C1 (centres undefined),/,47*,0,-1,-6
COc1ccc(C(=O)COC(=O)c2ccco2)cc1,49*,/,/,-25,65
CCOC(=O)c1c(C)[nH]c(-c2csc(C)n2)c1C,/,6,0,-3,58
Cc1ccc(-c2nn(-c3ccccc3)cc2CO)cc1,90*,14,0,-4,69
COc1ccc(Nc2ncnc3c2c(C)c(C)n3CCO)cc1,-10,41*,0,-23,70
CCN1CCN(c2ncnc3c2cnn3-c2ccc(Cl)cc2)CC1,14,22,0,17,42
COc1ccc(C)c2sc(=NC(=O)c3ccccc3)n(C)c12,51*,?,7,23,/
CCCNC(=O)Nc1ccc2c(c1)OC[C@@H](C)N(C(=O)CC)C[C@@H](C)[C@H](OC)CN(C)C2=O,/,/,0,/,/
O=C1OC(c2ccc(Br)cc2)=N/C1=C\N1CCCCC1,53*,9,/,-5,124*
Cc1cccc(OCCCn2c(CO)nc3ccccc32)c1,15,25,0,-4,51
CN(C)CCCNC(=O)[C@H]1[C@H](CO)[C@H]2Cn3c(ccc(-c4ccc(F)cc4)c3=O)[C@H]2N1C,4,/,0,/,/
COc1nc(-c2ccc(C)cc2)ccc1-c1noc(-c2ccco2)n1,9,/,/,15,37
S=C(NNC(=S)Nc1ccc(Cl)cc1)NNc1ccccc1,/,2,0,0,/
COc1ccc2c(c1)Cc1sc(NC(C)=O)nc1-2,41*,/,/,3,75
CC(=O)c1c(C)[nH]c(C(=O)COC(=O)Cc2ccccc2F)c1C,56*,26,0,-3,/
